Screening results as filed in PubChem.
Compounds with a hit are over-represented: about 1% of the library has one in this group of screens.
Arrestin-AP2 inh = blocks beta-arrestin peptide binding to AP2 adaptin | FITC-arrestin peptide / GST-AP2 beads, flow cytometry; AP2 beta2 appendage carries R879A mutation | inhibition, % at 10 µM | 0.31% of 340,000 active;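 active = inhibition above a set limit, near 3 SD of compounds lacking own fluorescence, cut at about 54% in these data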
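test system = AP2 appendage R879A on GSH beads | buffer or medium = PBS plus Tween 20 (0.05%) and BSA (0.1%) | incubation = 12 min plus 1 h, RT | detection = bead flow cytometry, FITC channel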
Hep lipid drop = hepatic lipid droplet formation modulation | AML12 mouse hepatocytes, oleate lipid droplets, BODIPY imaging | inhibition, % at 6.5 µM | 0.4% of 240,000 active | AID 1656;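 active = lipid droplet intensity inhibited by at least 50%, with more than 500 cells counted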
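Material – AML12 mouse liver cells · Also added – oleate loading, 100 µM · Compound dosing – 6.5 µM single-point dosing · Times – overnight treatment with compound plus oleate · Measured by – fluorescence imaging, 20x objective, two fields per well · Read-out – percent inhibition of filter-corrected integrated lipid droplet intensity per well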
Fh CTSL1 inh = cathepsin L1 inhibition, PFM18AAP counter-screen; inhibition, % at 5.96 µM; 0.49% of 300,000 active; AID 1906; recombinant F. hepatica cathepsin L1, Z-Leu-Arg-MCA fluorescence;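 active = inhibition above the mean of all tested compounds plus 3 SD, set per screening campaign, cut at about 17% in these data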
p-CIP stab down = p/CIP protein destabilization; Q05BA5; F442A p/CIP-EGFP cells, EGFP fluorescence, 16 h; decrease of EGFP signal, % at 10 µM; 0.01% of 290,000 active;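 active = EGFP signal decrease of at least 30% at 10 µM or well 3 SD below plate mean, unless failing retest; inactive = the rest, including hits failing retest or dose response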
Arr AP2 CP1 = inhibitors of human beta-arrestin and AP2 interaction. shares compounds with Arrestin-AP2 inh. GST-AP2 beads, FITC arrestin peptide binding, flow cytometry; GST-fused beta2-adaptin appendage, R879A mutant. inhibition, % at 10 µM. 2% of 1,300 active. AID 504908;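 active = inhibition above a set limit, roughly 3 SD of non-fluorescent compound noise, cut at about 38% in these data; inactive = inhibition at or below that limit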;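 note: loss of bead fluorescence from 50 nM FITC arrestin peptide bound to appendage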
GST GSH counter = disrupts GST binding to glutathione beads, arrestin-AP2 artifact | shares compounds with Arrestin-AP2 inh | GST-fluorescein binding to GSH beads, fluorescence, counter-screen | inhibition, % at 10 µM | 2% of 1,300 active;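 active = inhibition above 50%, about 3 SD of the inhibition seen with non-fluorescent compounds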;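 note: fluorescein maleimide labelled GST captured on 4 micron glutathione beads; higher means more loss of bead fluorescence from quenching or blocked binding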
Numbers stand for hits; . = inactive; / = no result given.

SMILES	Arrestin-AP2 inh	Hep lipid drop	Fh CTSL1 inh	p-CIP stab down	Arr AP2 CP1	GST GSH counter
c1ccc(CCNCC2COc3ccccc3O2)cc1 (stereo not drawn)	55.2	/	.	.	.	.
O=C(O)C1OC(C(=O)O)C(C(=O)O)C1C(=O)O (stereo not drawn)	57.7	/	/	/	.	.
Cc1ccccc1/C=N/Nc1ccc(Cl)nn1	60	.	.	.	.	.
CCOC(=O)c1cc(-c2ccc(N3CCOCC3)cc2)nn1-c1ccc(F)cc1F	.	.	.	.	/	/
CC(C)CCNC(=S)Nc1ccc2nc3n(c(=O)c2c1)CCCCC3	.	.	.	.	/	/
COC(=O)C1CSC(C)(C)C(=O)N1 (stereo not drawn)	.	.	.	.	/	/
C/C(=N\NC(=O)CNc1cccc(C(F)(F)F)c1)c1cccs1	.	.	.	.	/	/
COc1ccccc1-n1c(SCC(=O)NC2CC2)nc2ccccc2c1=O	60	/	/	/	.	.
Cc1cc(Cl)ccc1N(CC(=O)NCc1ccc2c(c1)OCO2)S(C)(=O)=O	60	.	.	.	.	.
CCOC(=O)C1=C(COC(=O)C(CC)c2ccccc2)NC(=O)NC1C (stereo not drawn)	67.2	/	/	/	.	.
COc1ccccc1NC(=O)C(=O)NNC(=O)COc1ccc2ccccc2c1	.	.	.	.	/	/
CN(C)C(=O)c1cc(C(=O)c2ccc(C(F)(F)F)cc2F)c[nH]1	61.9	/	.	.	.	.
COc1cc(Cl)c(C)cc1NC(=O)COC(=O)c1ccc(CN2CCCC2=O)cc1	65	/	/	/	.	.
COc1cc2c(cc1NC(=O)CN(C)Cc1ccc(OC)c(OC)c1)oc1ccccc12	.	.	.	.	.	.
COc1ccc(N(/N=C2\Sc3ccccc3C2=O)C(C)=O)cc1	.	.	/	.	/	/
CCn1nc(NC(=O)CC(C)C)c2cc3cccc(C)c3nc21	55	.	.	.	.	.
CCc1ccccc1NC(=O)Nc1cccn(Cc2ccc(F)cc2)c1=O	58.2	.	.	.	.	.
CC1(C)Nc2ccccc2C(=O)N1c1ccc(Br)cc1	.	/	.	/	/	/
C/C=C(/C)C(=O)O[C@@H]1c2c(ccc3ccc(=O)oc23)OC(C)(C)[C@@H]1OC(=O)/C(C)=C\C	.	.	.	.	/	/
O=C(CSc1nc(O)c(Cc2ccccc2F)c(=O)[nH]1)N1CCCCCC1	.	/	.	.	/	/
O=C(CCNC(=O)C1CCN(S(=O)(=O)c2ccccc2)CC1)NCc1ccc(Cl)cc1	62.9	.	.	.	.	.
COCCCNCCCCOc1cccc(Br)c1	.	.	.	.	/	/
CCOc1ncccc1C(=O)OCC(=O)Nc1cc(S(=O)(=O)N2CCOCC2)ccc1Cl	.	.	.	.	/	/
CCc1cc2c(=O)c(-c3nc4ccccc4n3C)c(C)oc2c(CN2CCN(C)CC2)c1O	/	.	.	.	/	/
CCCOc1ccc(C(=O)Nc2nc(C)c(Cc3ccc4c(c3)OCO4)s2)cc1	.	.	.	.	/	/
SMILES	Arrestin-AP2 inh	Hep lipid drop	Fh CTSL1 inh	p-CIP stab down	Arr AP2 CP1	GST GSH counter
O=C(Nc1cc(S(=O)(=O)N2CCCCCC2)ccc1OCC(F)(F)F)c1ccc(=O)[nH]c1	.	/	/	/	/	/
O=C(CSc1cccc[n+]1[O-])Nc1ccc2c(c1)OCO2	.	.	.	.	/	/
COc1ccc(OC)c(S(=O)(=O)Nc2cccc(-c3ccc(N4CCCCCC4)nn3)c2)c1	60	.	.	.	.	.
CCOC(=O)C1=C(COC(=O)C(CC)Oc2ccccc2)NC(=O)NC1C (stereo not drawn)	.	/	.	/	.	.
CC(C)c1ccc(CNc2nnnn2C)cc1	.	.	.	.	/	/
Fc1cccc(F)c1/C=N/Nc1ccccn1	55.2	.	.	.	.	.
COc1cc2c(cc1NC(=O)COc1ccccc1OC)oc1ccccc12	.	.	.	.	.	.
COc1ccc(NC(=O)CSCC(=O)Nc2ccc(S(=O)(=O)N3CCCCC3)cc2)cc1	57.3	.	.	.	.	.
Cc1ccc(C)c(Nc2nc3ccccc3[nH]2)c1	.	/	/	/	/	/
Cn1c(=O)c2c(nc(NCc3ccccc3)n2C)n(C)c1=O	.	/	.	.	/	/
CC(=O)N[C@@H]1[C@@H](O)[C@@H]2OC(c3ccccc3)OC[C@H]2O[C@@H]1N=[N+]=[N-] (stereo partly drawn)	56.2	.	.	.	.	.
COc1ccc(C(C(=O)NCC2CCCO2)N(C(=O)Cn2nnc3ccccc32)c2ccccc2C(C)=O)cc1OC (stereo not drawn)	.	.	.	.	/	/
Cc1cccc(C)c1-n1c(C)cc(/C=N/NC(N)=S)c1C	.	/	.	.	/	/
